What was measured:
SK-MEL-28 = assay: Cytotoxicity against human SK-MEL-28 cells after 48 hrs by SRB assay; assay type: functional, cell-based; settings: Homo sapiens, SK-MEL-28, 48 h; for CC50: read-out: LC50 (the source's name)
Summary of the method: (§1)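 Cells grown in RPMI 1640 with 10% FBS and penicillin/streptomycin at 37 °C and 5% CO₂, trypsinized, then seeded at 5 × 10³/well. After 18 h drug-free attachment, samples in DMSO/EtOH/PBS (0.5:0.5:99) were added for 48 h continuous exposure. Cells were fixed with cold TCA (1 h, 4 °C) and stained with SRB (10 min). Tris-solubilized stain read at 490 nm. Triplicate wells, mean ± SD; GI₅₀ derived.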

A549 = assay: Cytotoxicity against human A549 cells after 48 hrs by SRB assay; assay type: functional, cell-based; settings: Homo sapiens, A549, 48 h; summary of the method: as §1
HeLa = assay: Cytotoxicity against human HeLa cells after 48 hrs by SRB assay; assay type: functional; settings: for CC50: read-out: LC50 (the source's name); summary of the method: as §1
LoVo [1] = assay: Cytotoxicity against human LoVo cells after 48 hrs by SRB assay; assay type: functional; settings: for CC50: read-out: LC50 (the source's name)
[2] = Cytotoxicity against human HeLa-APL cells after 48 hrs by SRB assay; assay type: functional; summary of the method: as §1
PANC-1 = assay: Cytotoxicity against human PANC1 cells after 48 hrs by SRB assay; assay type: functional; settings: PANC-1, 48 h; for CC50: read-out: LC50 (the source's name); summary of the method: as §1
[3] = Cytotoxicity against human IGROV cells after 48 hrs by SRB assay; assay type: functional; settings: for CC50: read-out: LC50 (the source's name); summary of the method: as §1
SK-BR-3 = assay: Cytotoxicity against human SKBR3 cells after 48 hrs by SRB assay; assay type: functional; settings: SK-BR-3, 48 h; for CC50: read-out: LC50 (the source's name); summary of the method: as §1
DU-145 = assay: Cytotoxicity against human DU145 cells after 48 hrs by SRB assay; assay type: functional, cell-based; settings: Homo sapiens, DU-145, 48 h; for CC50: read-out: LC50 (the source's name); summary of the method: as §1
HT-29 = assay: Cytotoxicity against human HT29 cells after 48 hrs by SRB assay; assay type: functional, cell-based; settings: Homo sapiens, HT-29, 48 h; for CC50: read-out: LC50 (the source's name); summary of the method: as §1
LoVo [4] = assay: Cytotoxicity against human doxorubicin resistant LoVo cells after 48 hrs by SRB assay; assay type: functional; settings: for CC50: read-out: LC50 (the source's name); summary of the method: as §1
[5] = Cytotoxicity against human IGROV-ET cells after 48 hrs by SRB assay; assay type: functional; settings: for CC50: read-out: LC50 (the source's name); summary of the method: as §1
K562 = assay: Cytotoxicity against human K562 cells after 48 hrs by SRB assay; assay type: functional; settings: K562, 48 h; for CC50: read-out: LC50 (the source's name); summary of the method: as §1

| SMILES | GI50 (SK-MEL-28) | GI50 (SK-MEL-28; read-out: GI50) | CC50 (SK-MEL-28) | GI50 (A549) | LC50 (A549) | GI50 (A549; read-out: GI50) | GI50 (HeLa) | TGI (HeLa) | CC50 (HeLa) | TGI (LoVo [1]) | CC50 (LoVo [1]) | GI50 [2] | LC50 (concentration giving 50% net cell kill) [2] | TGI [2] | GI50 (PANC-1) | TGI (PANC-1) | CC50 (PANC-1) | GI50 [3] | GI50 ([3]; read-out: GI50) | CC50 [3] | other results |
| --- | --- | --- | --- | --- | --- | --- | --- | --- | --- | --- | --- | --- | --- | --- | --- | --- | --- | --- | --- | --- | --- |
| C/C=C1\NC(=O)[C@H](Cc2ccc(F)c(F)c2)NC(=O)[C@@H](C(C)C)NC(=O)[C@@H]([C@H](C)CC)NC(=O)[C@H](NC(=O)[C@H](NC(=O)[C@H](CCCN)NC(=O)[C@H]2CCCN2C(=O)[C@H](NC(=O)[C@@H](NC(=O)[C@@H](NC(=O)[C@H](NC(=O)CCCC(C)C)C(C)C)[C@@H](C)O)C(C)C)C(C)C)[C@H](C)CC)[C@H](C)OC(=O)[C@H](C(C)C)NC1=O | 203 nM | 128 nM | 323 nM | 293 nM | 968 nM | 137 nM | 98.1 nM | 177 nM | 466 nM | 21.2 nM | 25.9 nM | 155 nM | 271 nM | 166 nM | 575 nM | 979 nM | 1650 nM | 86.8 nM | 37.9 nM | 156 nM | GI50 (LoVo [1]): 12.8 nM; GI50 (SK-BR-3): 31.9 nM; GI50 (SK-BR-3; read-out: GI50): 30 nM; CC50 (SK-BR-3): 134 nM; GI50 (DU-145): 131 nM; GI50 (DU-145; read-out: GI50): 43 nM; CC50 (DU-145): 243 nM; GI50 (HT-29): 30.4 nM; TGI (HT-29): 28.7 nM; CC50 (HT-29): 90.4 nM; GI50 (LoVo [4]): 18.4 nM; TGI (LoVo [4]): 20.5 nM; CC50 (LoVo [4]): 52.8 nM; TGI [5]: 76.7 nM; GI50 ([5]; read-out: GI50): 47 nM; CC50 [5]: 515 nM; GI50 (K562): 732 nM; TGI (K562): 1090 nM; CC50 (K562): 1610 nM |
| C/C=C1\NC(=O)[C@H](Cc2ccc3ccccc3c2)NC(=O)[C@@H](C(C)C)NC(=O)[C@@H]([C@H](C)CC)NC(=O)[C@H](NC(=O)[C@H](NC(=O)[C@H](CCCN)NC(=O)[C@H]2CCCN2C(=O)[C@H](NC(=O)[C@@H](NC(=O)[C@@H](NC(=O)[C@H](NC(=O)CCCC(C)C)C(C)C)[C@@H](C)O)C(C)C)C(C)C)[C@H](C)CC)[C@H](C)OC(=O)[C@H](C(C)C)NC1=O | 213 nM | 135 nM | 339 nM | 194 nM | 343 nM | 110 nM | 71.6 nM | 94.6 nM | 220 nM | 22.9 nM | 34.4 nM | 77.5 nM | 205 nM | 91.7 nM | 606 nM | 909 nM | 1370 nM | 37.2 nM | 27.3 nM | 44.3 nM | GI50 (SK-BR-3): 18.8 nM; GI50 (SK-BR-3; read-out: GI50): 21.7 nM; CC50 (SK-BR-3): 32.7 nM; GI50 (DU-145): 116 nM; GI50 (DU-145; read-out: GI50): 50.9 nM; CC50 (DU-145): 224 nM; GI50 (HT-29): 37.9 nM; TGI (HT-29): 39.1 nM; CC50 (HT-29): 60.9 nM; GI50 (LoVo [4]): 29.5 nM; TGI (LoVo [4]): 29 nM; CC50 (LoVo [4]): 148 nM; TGI [5]: 60.4 nM; GI50 ([5]; read-out: GI50): 46.4 nM; CC50 [5]: 120 nM; GI50 (K562): 287 nM; TGI (K562): 679 nM; CC50 (K562): 1320 nM |
| C/C=C1\NC(=O)[C@H](Cc2cccc(Cl)c2)NC(=O)[C@@H](C(C)C)NC(=O)[C@@H]([C@H](C)CC)NC(=O)[C@H](NC(=O)[C@H](NC(=O)[C@H](CCCN)NC(=O)[C@H]2CCCN2C(=O)[C@H](NC(=O)[C@@H](NC(=O)[C@@H](NC(=O)[C@H](NC(=O)CCCC(C)C)C(C)C)[C@@H](C)O)C(C)C)C(C)C)[C@H](C)CC)[C@H](C)OC(=O)[C@H](C(C)C)NC1=O | 313 nM | 183 nM | 738 nM | 429 nM | 911 nM | 194 nM | 98.3 nM | 131 nM | 256 nM | 27.9 nM | 69.1 nM | 191 nM | 275 nM | 172 nM | 869 nM | 1700 nM | 1700 nM | 44.7 nM | 41 nM | 48.5 nM | GI50 (LoVo [1]): 18.5 nM; GI50 (SK-BR-3): 41.9 nM; GI50 (SK-BR-3; read-out: GI50): 49.6 nM; CC50 (SK-BR-3): 48.3 nM; GI50 (DU-145): 173 nM; GI50 (DU-145; read-out: GI50): 100 nM; CC50 (DU-145): 305 nM; GI50 (HT-29): 40.2 nM; TGI (HT-29): 42.5 nM; CC50 (HT-29): 153 nM; GI50 (LoVo [4]): 40.8 nM; TGI (LoVo [4]): 35.7 nM; CC50 (LoVo [4]): 340 nM; TGI [5]: 97 nM; GI50 ([5]; read-out: GI50): 71.2 nM; CC50 [5]: 163 nM; GI50 (K562): 867 nM; TGI (K562): 1220 nM; CC50 (K562): 1730 nM |
| C/C=C1\NC(=O)[C@H](Cc2ccc(Cl)cc2)NC(=O)[C@@H](C(C)C)NC(=O)[C@@H]([C@H](C)CC)NC(=O)[C@H](NC(=O)[C@H](NC(=O)[C@H](CCCN)NC(=O)[C@H]2CCCN2C(=O)[C@H](NC(=O)[C@@H](NC(=O)[C@@H](NC(=O)[C@H](NC(=O)CCCC(C)C)C(C)C)[C@@H](C)O)C(C)C)C(C)C)[C@H](C)CC)[C@H](C)OC(=O)[C@H](C(C)C)NC1=O | 393 nM | 214 nM | 931 nM | 473 nM | 934 nM | 227 nM | 193 nM | 184 nM | 362 nM | 55 nM | 83.8 nM | 215 nM | 286 nM | 186 nM | 1140 nM | 1700 nM | 1700 nM | 62.9 nM | 46.3 nM | 112 nM | GI50 (LoVo [1]): 21.6 nM; GI50 (SK-BR-3): 38.6 nM; GI50 (SK-BR-3; read-out: GI50): 39.7 nM; CC50 (SK-BR-3): 206 nM; GI50 (DU-145): 189 nM; GI50 (DU-145; read-out: GI50): 112 nM; CC50 (DU-145): 388 nM; GI50 (HT-29): 36.5 nM; TGI (HT-29): 73.5 nM; CC50 (HT-29): 143 nM; GI50 (LoVo [4]): 57.1 nM; TGI (LoVo [4]): 44.9 nM; CC50 (LoVo [4]): 340 nM; GI50 [5]: 122 nM; GI50 ([5]; read-out: GI50): 86.2 nM; CC50 [5]: 175 nM; GI50 (K562): 696 nM; TGI (K562): 1090 nM; CC50 (K562): 1690 nM |

— ChEMBL document CHEMBL1156597, “Structure-activity relationship of kahalalide F synthetic analogues” (J Med Chem, 2008)
